Test results from ChEMBL document CHEMBL4316593 (Eur J Med Chem, 2019).
The source made the active and inactive calls. The calls are words filed in the database; no cut-off is given here.

Key:
[1] = Inhibition of RTK/PI3K/AKT/mTOR signaling in human U87 cells assessed as down regulation of ZMAT2 gene expression at cytotoxic IC50 measured after 48 hrs relative to control; assay type: cell-based; conditions: U-87MG ATCC
In short: (§1)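 Cells were exposed for 48hrs at 37°C in humidified 5% CO₂ to the compound at its previously determined IC₅₀, with Cisplatin at its IC₅₀ and an untreated negative control alongside. Each condition was run in triplicate. RNA was isolated from all samples by the same protocol. Genes were called differentially expressed by DESeq2 at q-value < 0.05 and fold change > 1.5.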

[2] = Inhibition of RTK/PI3K/AKT/mTOR signaling in human U87 cells assessed as down regulation of ABCB8 gene expression at cytotoxic IC50 measured after 48 hrs relative to control; assay type: cell-based; conditions: U-87MG ATCC
In short: (§2)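 U87 cells grown in MEM with 10% FBS at 37°C, 5% CO2. Cells exposed to IC50 of test compound for 48 hrs, alongside untreated and cisplatin controls, each condition in triplicate. RNA isolated and profiled; differential expression called with DESeq2 (q-value < 0.05, fold change > 1.5), fold change versus untreated.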

[3] = Inhibition of RTK/PI3K/AKT/mTOR signaling in human U87 cells assessed as up regulation of UPK1A-AS1 gene expression at cytotoxic IC50 measured after 48 hrs relative to control; assay type: cell-based; conditions: U-87MG ATCC
[4] = Inhibition of RTK/PI3K/AKT/mTOR signaling in human U87 cells assessed as up regulation of neuron navigator 1 gene expression at cytotoxic IC50 measured after 48 hrs relative to control; assay type: cell-based
[5] = Inhibition of RTK/PI3K/AKT/mTOR signaling in human U87 cells assessed as up regulation of retinoic acid receptor alpha gene expression at cytotoxic IC50 measured after 48 hrs relative to control; assay type: cell-based; conditions: U-87MG ATCC
[6] = Inhibition of RTK/PI3K/AKT/mTOR signaling in human U87 cells assessed as up regulation of WW domain containing transcription regulator 1 gene expression at cytotoxic IC50 measured after 48 hrs relative to control; assay type: cell-based; conditions: U-87MG ATCC
[7] = Inhibition of RTK/PI3K/AKT/mTOR signaling in human U87 cells assessed as down regulation of PHIP gene expression at cytotoxic IC50 measured after 48 hrs relative to control; assay type: cell-based; conditions: U-87MG ATCC; in short: as §1
LN-229 [8] = experiment: Induction of oxidative stress in human LN229 cells assessed as increase in redox level at cytotoxic IC50 measured after 5 hrs by H2DCFDA dye based fluorescence assay relative to control; assay type: functional, cell-based
In short: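 Cells grown overnight, exposed to IC50 for 5 hrs at 37°C with negative, positive (H2O2) and blank controls, plus solvent baseline. Pelleted, loaded with 2 µM H2DCFDA for 30 min at 37°C, washed, resuspended in warm medium, 20 min at room temperature. Fluorescence read at ex 485/em 535 nm.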

[9] = Inhibition of RTK/PI3K/AKT/mTOR signaling in human U87 cells assessed as up regulation of T-cell leukemia translocation altered gene expression at cytotoxic IC50 measured after 48 hrs relative to control; assay type: cell-based
LN-229 [10] = experiment: Induction of apoptosis in human LN229 cells assessed as decrease in caspase-3/7 activation at cytotoxic IC50 measured after 5 hrs by caspase-glo 3/7 luminescence assay relative to control; assay type: functional; parameters: scale not given: the % may be the effect or the level left
In short: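 Cells grown overnight in 96-well format, then given IC50 for 5 hrs at 37°C, 5% CO2, with negative, positive and blank (medium+DMSO+dye) wells. Equilibrated 30 min at room temperature, Caspase-Glo 3/7 reagent added 1:1 in the dark, luminescence read at 1 hr. Fold change = (test−blank)/(control−blank). Triplicate measurements, at least two independent experiments.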

U-87 MG [11] = experiment: Induction of DNA damage in human U87 cells assessed as change in BTG2 gene expression at cytotoxic IC50 measured after 48 hrs […] relative to control; assay type: functional, U-87MG ATCC
In short: (§3)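 U87 expression profiling. Cells incubated 48hrs at 37°C, 5% CO₂ with the IC₅₀ concentration, alongside a cisplatin and an untreated control, in triplicate. RNA was isolated by one common protocol and profiled. DEGs were called with DESeq2 (q < 0.05, fold change > 1.5) and expressed as fold change versus untreated.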

[12] = Inhibition of RTK/PI3K/AKT/mTOR signaling in human U87 cells assessed as up regulation of solute carrier family 11 member 2 gene expression at cytotoxic IC50 measured after 48 hrs relative to control; assay type: cell-based; conditions: U-87MG ATCC
[13] = Inhibition of RTK/PI3K/AKT/mTOR signaling in human U87 cells assessed as up regulation of TTYH3 gene expression at cytotoxic IC50 measured after 48 hrs relative to control; assay type: cell-based; conditions: U-87MG ATCC
U-87 MG [14] = experiment: Induction of apoptosis in human U87 cells assessed as change in TUBA4A gene expression at cytotoxic IC50 measured after 48 hrs by […] relative to control; assay type: functional, U-87MG ATCC; in short: as §2
[15] = Inhibition of RTK/PI3K/AKT/mTOR signaling in human U87 cells assessed as up regulation of AGRN gene expression at cytotoxic IC50 measured after 48 hrs relative to control; assay type: cell-based; conditions: U-87MG ATCC; in short: as §1
[16] = Inhibition of RTK/PI3K/AKT/mTOR signaling in human U87 cells assessed as down regulation of DTL gene expression at cytotoxic IC50 measured after 48 hrs relative to control; assay type: cell-based; conditions: U-87MG ATCC; in short: as §2
[17] = Inhibition of RTK/PI3K/AKT/mTOR signaling in human U87 cells assessed as down regulation of KIF1BP gene expression at cytotoxic IC50 measured after 48 hrs relative to control; assay type: cell-based; conditions: U-87MG ATCC; in short: as §2
[18] = Inhibition of RTK/PI3K/AKT/mTOR signaling in human U87 cells assessed as up regulation of MRG domain binding protein gene expression at cytotoxic IC50 measured after 48 hrs relative to control; assay type: cell-based; conditions: U-87MG ATCC; in short: as §1
U-87 MG [19] = experiment: Cell cycle arrest in human U87 cells assessed as change in GADD45A gene expression at cytotoxic IC50 measured after 48 hrs […] relative to control; assay type: functional, U-87MG ATCC; in short: as §3
[20] = Inhibition of RTK/PI3K/AKT/mTOR signaling in human U87 cells assessed as down regulation of ZYG11B gene expression at cytotoxic IC50 measured after 48 hrs relative to control; assay type: cell-based; conditions: U-87MG ATCC; in short: as §1
U-87 MG [21] = experiment: Induction of DNA damage in human U87 cells assessed as change in BAX gene expression at cytotoxic IC50 measured after 48 hrs […] relative to control; assay type: functional, U-87MG ATCC; in short: as §3
U-87 MG [22] = experiment: Cell cycle arrest in human U87 cells assessed as change in PKMYT1 gene expression at cytotoxic IC50 measured after 48 hrs […] relative to control; assay type: functional, U-87MG ATCC; in short: as §3
U-87 MG [23] = experiment: Induction of apoptosis in human U87 cells assessed as apoptotic cells at cytotoxic IC50 measured after 48 hrs by Annexin V-FITC/propidium iodide staining based flow cytometry (reference value: 22.4%); assay type: functional, U-87MG ATCC
U-87 MG [24] = experiment: Induction of apoptosis in human U87 cells assessed as change in FAS gene expression at cytotoxic IC50 measured after 48 hrs […] relative to control; assay type: functional, U-87MG ATCC; in short: as §2
U-87 MG [25] = experiment: Induction of apoptosis in human U87 cells assessed as change in ACTG1 gene expression at cytotoxic IC50 measured after 48 hrs […] relative to control; assay type: functional, U-87MG ATCC; in short: as §2
[26] = Inhibition of RTK/PI3K/AKT/mTOR signaling in human U87 cells assessed as up regulation of single Ig and TIR domain containing gene expression at cytotoxic IC50 measured after 48 hrs relative to control; assay type: cell-based; conditions: U-87MG ATCC

CC(=O)C(=NNc1ccccc1C#N)C(C)=O showed a log2FC [1] of -0.716, a log2FC [2] of -0.871 and a log2FC [3] of 2.69. It also gave a log2FC [4] of 0.879, a log2FC [5] of 1.04 and a log2FC [6] of 0.981. The log2FC [7] was -0.753, the Activity (LN-229 [8]) was “inactive” and the log2FC [9] was 1.25. For the same compound, the Activity (LN-229 [10]) was 36.1%, the “fold change (FC)” value (U-87 MG [11]) was 2.177 and the log2FC [12] was 1.18. The log2FC [13] was 0.524, the log2FC (U-87 MG [14]) was 1.583 and the log2FC [15] was 0.578. The log2FC [16] was -1.56, the log2FC [17] was -0.96 and the log2FC [18] was 0.97. The “fold change (FC)” value (U-87 MG [19]) was -0.9679, the log2FC [20] was -0.823 and the “fold change (FC)” value (U-87 MG [21]) was 2.512. For the same compound, the “fold change (FC)” value (U-87 MG [22]) was 1.852, the Activity (U-87 MG [23]) was 68.7% and the log2FC (U-87 MG [24]) was 3.514. It also gave a log2FC (U-87 MG [25]) of -1.416 and a log2FC [26] of 0.676.
